In ChEMBL document CHEMBL3124867, “Hepatitis C replication inhibitors that target the viral NS4B protein” (J Med Chem, 2014):
pEC50, pIC50: −log10 of the molar value.

Key:
[1] = Displacement of [3H]-3-(1-(3-chloro-6-isopropyl-8-(trifluoromethyl)imidazo[1,2-a]pyridine-2-carbonyl)piperidin-4-yl)oxazolidin-2-one from HCV genotype 1b C-terminal His-tagged NS4B (1 to 261 aa) expressed in baculovirus infected SF9 cells after overnight incubation; parameters: species or system Hepatitis C virus subtype 1b
Huh-7 = assay: Cytotoxicity against human HuH7 cells at 50 uM after 2 days by Cell Titer Glo assay; format: cell-based; settings: huh-7, 48 h
Outline: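 Huh7 cells were exposed to compound at 50 μM for 2 days and scored for cellular toxicity.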

Hepatitis C virus [2] = assay: Antiviral activity against Hepatitis C virus genotype 1a infected in human HuH7 cells after 48 hrs by luciferase reporter gene assay; format: functional, organism-based, Hepacivirus hominis; settings: subtype 1a, Huh-7, 48 h
Hepatitis C virus [3] = assay: Antiviral activity against Hepatitis C virus genotype 1b infected in human HuH7 cells after 48 hrs by luciferase reporter gene assay; format: functional, organism-based, Hepacivirus hominis; settings: Huh-7, 48 h
Hepatitis C virus [4] = assay: Antiviral activity against Hepatitis C virus genotype 1b expressing NS4B H94N mutant infected in human HuH7 cells after 48 hrs by luciferase reporter gene assay; format: functional, organism-based, Hepacivirus hominis; settings: Huh-7, 48 h
[5] = Lipophilicity, log D of the compound by chromatographic analysis; format: physicochemical
Outline: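 Lipophilicity was measured chromatographically and reported as ChromLogD; ≥6 replicates.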

Hepatitis C virus [6] = assay: Antiviral activity against Hepatitis C virus genotype 1b expressing NS4B V105M mutant infected in human HuH7 cells after 48 hrs by luciferase reporter gene assay; format: functional, organism-based, Hepacivirus hominis; settings: Huh-7, 48 h
Rattus norvegicus = assay: Prodrug conversion in CD rat assessed as 4-(3-chloro-6-cyclopropyl-8-(trifluoromethyl)imidazo[1,2-a]pyridine-2-carbonyl)-1-((trans)-4-hydroxycyclohexyl)piperazin-2-one level at 300 mg/kg, po; format: ADME, organism-based; parameters: dose 300 mg/kg, route oral; settings: in vivo
Outline: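 CD rats were given a single oral dose of 300 mg/kg of parent suspension or of prodrug. Plasma was assayed for the parent drug and for uncleaved prodrug.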

Hepatitis C virus [7] = assay: Antiviral activity against wild-type Hepatitis C virus genotype 1a infected in PXB mouse assessed as log reduction in viral mRNA titer at 100 mg/kg, po bid every 12 hrs for 7 days relative to control; format: functional, Hepacivirus hominis, subtype 1a
Outline: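 PXB mice were infected with HCV genotype 1a wild-type virus and treated 5−8 weeks later (n = 4/group). Oral dosing b.i.d. for 7 days: prodrug at 10 or 30 mg/kg, or positive control at 100 mg/kg. Serum HCV RNA titers (viral load) were followed over the course of dosing.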

| Structure (SMILES) | pIC50 [1] | Activity (Huh-7) | pEC50 (Hepatitis C virus [2]) | pEC50 (Hepatitis C virus [3]) | pEC50 (Hepatitis C virus [4]) | chromatographic logD [5] | pEC50 (Hepatitis C virus [6]) | Stability (Rattus norvegicus) | FC (Hepatitis C virus [7]) |
| --- | --- | --- | --- | --- | --- | --- | --- | --- | --- |
| O=C(c1oc2c(C(F)(F)F)cc(C3CC3)cc2c1Cl)N1CCN([C@H]2CC[C@H](O)CC2)C(=O)C1 | 8.40 | Non-toxic | 10.05 | 9.10 | 7.66 | 5.1 | 6.96 |  |  |
| O=C(c1nn2c(C(F)(F)F)cc(C3CC3)cc2c1Cl)N1CCN([C@H]2CC[C@H](O)CC2)C(=O)C1 | 7.92 | Non-toxic | 9.52 | 8.70 | 7.49 | 4.1 | 6.51 |  |  |
| O=C(c1nn2c(C(F)(F)F)cc(C3CC3)cc2c1Cl)N1CCN([C@H]2C[C@H]3C[C@H]3[C@H]2O)C(=O)C1 | 7.80 |  | 6.92 | 7.52 | < 6.00 |  | < 6.00 |  |  |
| O=C(c1nn2c(C(F)(F)F)cc(C3CC3)cc2c1Cl)N1CCC(N2CCOC2=O)CC1 | 7.43 |  | 8.70 | 8.30 | 7.03 |  | 6.43 |  |  |
| O=C(c1nn2c(C(F)(F)F)cc(C3CC3)cc2c1Cl)N1CCN(C(=O)[C@H]2C[C@H](O)C2)CC1 | > 7.40 |  | 8.70 | 8.08 | 6.48 |  | < 6.00 |  |  |
| Cn1c(C(=O)N2CCN([C@H]3CC[C@H](O)CC3)C(=O)C2)nc2c(C(F)(F)F)cc(C3CC3)cc21 | 7.62 | Non-toxic | 9.30 | 8.52 | 6.82 | 4.3 | 6.64 |  |  |
| O=C(c1nn2c(C(F)(F)F)cc(C3CC3)cc2c1Cl)N1CCN([C@@H]2C[C@@H]3C[C@@H]3[C@@H]2O)C(=O)C1 | 7.64 |  | 7.02 | 7.72 | < 6.00 |  | < 6.00 |  |  |
| O=C(CO)O[C@H]1CC[C@H](N2CCN(C(=O)c3nc4c(C(F)(F)F)cc(C5CC5)cn4c3Cl)CC2=O)CC1 |  |  |  |  |  |  |  | Stable |  |
| O=C(c1nn2c(C(F)(F)F)cc(C3CC3)cc2c1Cl)N1CCN([C@@H]2C[C@H]3C[C@H]3[C@@H]2O)C(=O)C1 | 7.74 |  | 8.10 | 8.31 | 7.19 |  | 6.40 |  |  |
| O=C(c1nn2c(C(F)(F)F)cc(C3CC3)cc2c1Cl)N1CCN([C@@H]2C[C@H]3C[C@H]3[C@H]2O)C(=O)C1 | 7.64 |  | 8.40 | 8.64 | 7.42 |  | 7.19 |  |  |
| O=C(c1nc2c(C(F)(F)F)cc(C3CC3)cn2c1Cl)N1CCN([C@@H]2C[C@H]3C[C@H]3C2)C(=O)C1 | 7.24 |  | 8.85 | 9.00 | 7.70 |  | 7.23 |  |  |
| O=C(c1nc2c(C(F)(F)F)cc(C3CC3)cn2c1Cl)N1CCC(N2CCOC2=O)CC1 | 7.12 |  | 8.08 | 7.92 | 6.43 |  | < 6.00 |  |  |
| CN(C)CC(=O)O[C@H]1CC[C@H](N2CCN(C(=O)c3nc4c(C(F)(F)F)cc(C5CC5)cn4c3Cl)CC2=O)CC1 |  |  |  |  |  |  |  | Stable |  |
| O=C(c1nc2c(C(F)(F)F)cc(C3CC3)cn2c1Cl)N1CCC2(OCC3(CC3)CO2)C(O)C1 (racemic) | 7.55 |  | 7.85 | 8.37 | 6.64 |  | 6.11 |  |  |
| O=C(c1nn2c(C(F)(F)F)cc(C3CC3)cc2c1Cl)N1CCN([C@H]2C[C@@H]3C[C@@H]3[C@H]2O)C(=O)C1 | 7.74 |  | 7.39 | 7.85 | < 6.00 |  | < 6.00 |  |  |
| O=C(c1nn2c(C(F)(F)F)cc(C3CC3)cc2c1Cl)N1CCC2(OCC3(CC3)CO2)C(O)C1 (racemic) | 8.00 |  | 8.40 | 8.72 | 7.41 |  | 6.60 |  |  |
| O=C(c1nc2c(C(F)(F)F)cc(C3CC3)cn2c1Cl)N1CCN(C(=O)[C@H]2C[C@H](O)C2)CC1 | 7.00 |  | 8.20 | 7.72 | 6.14 |  | < 6.00 |  |  |
| CNC(=O)c1c(-c2ccc(F)cc2)oc2cc(N(CCO)S(C)(=O)=O)c(C3CC3)cc12 [NESBUVIR] |  |  |  |  |  |  |  |  | 2.2 |
| CCC(=O)O[C@H]1CC[C@H](N2CCN(C(=O)c3nc4c(C(F)(F)F)cc(C5CC5)cn4c3Cl)CC2=O)CC1 |  |  |  |  |  |  |  | Stable |  |
| O=C(O)COCC(=O)O[C@H]1CC[C@H](N2CCN(C(=O)c3nc4c(C(F)(F)F)cc(C5CC5)cn4c3Cl)CC2=O)CC1 |  |  |  |  |  |  |  | Stable |  |
